RGS4 block = human RGS4 inhibition; P49798; HEK293 M3R/RGS4 inducible, Fluo-4 calcium flux; active compounds read high; triggered by carbachol at its EC20; B-score at 10 µM; actives 0.45% (n = 310,000);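 active means B-score, a plate-corrected calcium signal, over three deviations above library mean, with baseline fluorescence within five deviations of library mean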;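 further: RGS4 expression induced by doxycycline in cells with stable M3 receptor; B-score is computed from the integrated fluorescence ratio over baseline after carbachol; higher B-score means a larger calcium signal and so more RGS4 inhibition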
RGS4 pot = potentiators or activators of RGS4; HEK293 M3R/inducible RGS4, carbachol calcium flux Fluo4; active compounds read low; B-score at 10 µM; actives 0.92% (n = 310,000); AID 463111;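 active means B-score of the integrated calcium signal more than 4 SD below the library mean, with starting fluorescence not abnormally high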;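 further: negative B-score means reduced calcium response which marks RGS4 activation or potentiation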
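test system = HEK293 cells with stable M3R and inducible RGS4 | schedule = recording 10 s baseline at 1 Hz, 100 s post-agonist | technique = Fluo4-AM (2 µM) calcium-flux fluorescence, kinetic read | measure = Agonist-evoked peak-minus-minimum fluorescence over baseline, integrated ratio, B score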
MrgX1 agonist = human MrgX1 receptor agonism, primary screen; Q96LB2; B-score at 10 µM; actives 0.44% (n = 310,000); AID 588627; MrgX1-HEK293 cells, Fluo-4 calcium fluorescence, agonist mode; active compounds read high;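 active means calcium response B-score plate-corrected fluorescence ratio at least 3 library SD, with starting fluorescence B-score inside 5 SD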
Target sequence (Q96LB2 whole entry, looked up): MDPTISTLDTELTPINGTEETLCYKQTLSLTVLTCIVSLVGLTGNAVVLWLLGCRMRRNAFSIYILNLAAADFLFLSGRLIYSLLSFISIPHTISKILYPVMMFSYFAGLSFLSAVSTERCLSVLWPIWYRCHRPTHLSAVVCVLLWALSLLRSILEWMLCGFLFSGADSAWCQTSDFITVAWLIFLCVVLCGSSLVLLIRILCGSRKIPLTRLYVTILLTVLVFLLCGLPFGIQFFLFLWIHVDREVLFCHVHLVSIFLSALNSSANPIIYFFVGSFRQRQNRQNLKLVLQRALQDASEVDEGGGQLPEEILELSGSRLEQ
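Material: MrgX1-expressing HEK293 cells; input: 15,000 cells per well; doses: test compound given as first of three sequential additions; schedule: overnight plating before 1 h dye loading; technique: Fluo-4 NW calcium-flux fluorescence, kinetic read; evaluation: baseline-normalised fluorescence change ratio, B-scored; control set: plate-wise positive and negative controls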
MrgX1 allo act = allosterically activates human MrgX1 receptor signaling. MrgX1-HEK293, Fluo-4 calcium flux, FDSS; active compounds read high. actives 0.63% (n = 310,000). Q96LB2. B-score at 10 µM;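 active means plate-corrected calcium response at least 3 library SD above typical, normal starting fluorescence, not activating the receptor alone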;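 further: compound read alongside a low EC10 to EC30 dose of BAM8-22 agonist; peak minus trough fluorescence over baseline measured at the second addition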
MrgX1 antagonist = antagonists of human MrgX1 receptor; Q96LB2; AID 588676; actives 1.3% (n = 310,000); B-score at 10 µM; MRGX1-HEK293 calcium flux, Fluo-4, BAM8-22 antagonism; active compounds read low;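 active means calcium-response B-score plate-corrected more than 3 library SD below zero, starting fluorescence within 5 deviations, no agonist response on first addition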;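 further: peak minus trough fluorescence over baseline after final BAM8-22 challenge near maximal dose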
The depositor's hits bear a star; i = inactive; / = no result shown. An excerpt weighted towards active compounds, which were near 3.5% of everything screened.

SMILES	RGS4 block	RGS4 pot	MrgX1 agonist	MrgX1 allo act	MrgX1 antagonist
C[C@H](NC(=O)C1CCN(S(=O)(=O)c2ccccc2)CC1)C(=O)NCc1ccc(Cl)cc1Cl	i	i	i	i	i
CCCCOc1ccc(CSC2=NCCN2)cc1[N+](=O)[O-]	i	i	27.9*	i	i
COc1ccc(N(C)S(=O)(=O)c2cccc(C(=O)NC3CCCC(C)C3C)c2)cc1 (centres undefined)	i	i	i	i	i
Cc1ccc(C)c(NC(=O)c2cc[n+](C)cc2)c1	i	i	i	i	i
COc1ccccc1NC(=S)NCc1ccc2c(c1)cc(C)n2C	i	i	i	i	i
CCOc1cc2[nH]c(=S)n(C(C)C)c(=O)c2cc1OCC	i	i	i	i	i
Cc1nn(-c2ccccc2)c(C)c1/C=N/NC(=O)c1cc(-c2ccc(Cl)s2)[nH]n1	i	-7.77*	i	i	i
CCOc1cc(CNC2CCCC2)c(Cl)cc1OCC(=O)Nc1ccccc1	i	-7.25*	i	i	i
CCN1CN(Cc2ccco2)CNC1=S	i	i	i	i	i
COc1ccc(C(=O)NCCS(=O)(=O)NC2CCCC2)cc1	i	i	i	i	i
COc1ccc(C(=O)Oc2coc(CSc3nnc(NC(=O)c4cccs4)s3)cc2=O)cc1	i	i	i	i	i
O=C(C1CCOCC1)N1CCCC(N2CCN(c3cccc(C(F)(F)F)c3)CC2)C1 (centres undefined)	i	i	i	i	i
O=S(=O)(Cc1ccccc1)N=Nc1c(O)[nH]c2ccc(Br)cc12	i	i	i	10.5*	i
Cc1ccc(N2C(=O)C3C=NNC3C2=O)cc1 (centres undefined)	i	i	i	i	-4.99*
CCSc1nc2ccccc2n1CCOc1ccccc1	i	i	i	i	i
O=C(/C=C/c1cccc(F)c1)Nc1nccs1	i	i	i	i	-6.28*
O=C(CCCCCNC(=O)N1CCn2c1nc1ccccc12)NCc1ccc(F)cc1	i	i	i	i	i
O=C1Nc2ccc([N+](=O)[O-])cc2OC1CCN1CCCC1 (centres undefined)	i	i	i	11.7*	i
C/C(=C\C(=O)c1ccc(Cl)s1)N(C)C	i	i	i	9.18*	i
OCCC1CN(Cc2nc3ccccc3s2)CCN1C1CCCCC1 (centres undefined)	i	i	i	i	-5.24*
CCCC(C)NC(=O)c1ccc(F)cc1 (centres undefined)	i	i	i	i	i
O=C1c2ccccc2C(=O)c2c1ccc(C(=O)N1CCCCC1)c2NCCO	i	i	i	7*	i
COc1cccc(CNC(=O)c2ccc(OCC(=O)N3CCOCC3)c(OC)c2)c1	i	i	i	i	i
Cc1cccc(-n2c(N)c(-c3nc4ccccc4n3C)c3nc4ccccc4nc32)c1	i	-7.46*	i	i	i
COc1cc(C(=O)NCc2ncccc2C)ccc1OC1CCN(C(C)=O)CC1	i	i	i	i	i
SMILES	RGS4 block	RGS4 pot	MrgX1 agonist	MrgX1 allo act	MrgX1 antagonist
CCCCCOc1ccc(CSC(=N)N)cc1[N+](=O)[O-]	i	-7.83*	49.1*	i	i
CC(=O)Nc1ccccc1-c1nc2ccc(C(=O)N3CCN(c4cccc(C)c4)C(C)C3)cc2[nH]c1=O (centres undefined)	i	i	i	i	i
CCOC(=O)Nc1c(O)ccc2oc(C)c(-c3ccccc3)c12	i	i	i	i	i
N/C(Cn1cncn1)=N\NC(=O)c1ccc(Cl)cc1Cl	i	i	i	i	-4.52*
CCOC(=O)CN(c1cc([N+](=O)[O-])ccc1OC)S(C)(=O)=O	i	i	i	i	i
O=C(O)CCc1ccc(-c2ccccc2)n1CC(=O)O	i	i	i	i	i
S=C(Nc1ccccc1)Nc1cc(Cl)ccc1Oc1ccccc1	i	i	i	9.12*	i
